Test results reported in publication PMC4721940 (Journal of enzyme inhibition and medicinal chemistry, 2015).

Assays:
[1] = molecular target: T1, human neutrophil elastase (HNE) (Homo sapiens, UniProt P08246); experiment: HNE inhibition assay; assay type: biochemical
T1 sequence (P08246 30-247 limits assumed): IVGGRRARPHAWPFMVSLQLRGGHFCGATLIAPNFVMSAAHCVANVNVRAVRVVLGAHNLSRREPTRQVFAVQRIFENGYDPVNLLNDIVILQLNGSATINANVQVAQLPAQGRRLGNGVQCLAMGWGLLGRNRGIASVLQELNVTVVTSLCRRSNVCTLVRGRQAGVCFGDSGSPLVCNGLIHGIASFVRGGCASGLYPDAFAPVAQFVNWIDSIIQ
How it was run: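 Human neutrophil elastase (20 mU/mL) in 200 mM Tris-HCl pH 7.5 with 0.01% BSA and 0.05% Tween-20, pre-incubated 5 min with test compound (DMSO final 1%). Started with 25 μM MeOSuc-Ala-Ala-Pro-Val-AMC. Fluorescence (ex 355/em 460 nm) read every 30 s for 10 min at 25 °C.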

[2] = Spontaneous hydrolysis in phosphate buffer; assay type: physicochemical; settings: after 60 min in aqueous buffer, absorbance at 325 nm
How it was run: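 Test compound in 0.05 M phosphate buffer, pH 7.3, at 25 °C. Absorbance at each compound's absorption maximum read over time until no further decrease (A∞). k′ taken from the slope of log(At–A∞) vs time; t1/2 = 0.693/k′.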

HNE = molecular target: T2, HNE (Homo sapiens, UniProt P08246); experiment: Reactivation of the HNE–inhibitor complex after ultrafiltration; assay type: biochemical; settings: 25 μM inhibitor, data not shown
T2 sequence (P08246 30-247 limits assumed): T1 sequence (P08246 30-247 limits assumed)

[3] = molecular target: T1, human neutrophil elastase (HNE); experiment: HNE inhibition constant; assay type: biochemical
Stability in human serum = assay type: in vitro ADME; settings: 25 °C
How it was run: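 Serum prepared by clotting fresh human blood 1 h at room temperature. Test compound (10 mM DMSO stock) added to serum and incubated at 25 °C. Timed aliquots quenched in acetonitrile and centrifuged 5 min at 10 000g. Analysed by RP-HPLC: C18 column, acetonitrile/water 65/35 with 0.1% TFA, 1 mL/min, 40 °C, diode-array detection 200–300 nm. Remaining compound calculated from peak area.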

HNE inhibitory activity (in words) [1] | SMILES | also measured
completely devoid of activity | Cc1cccc(C(=O)N2NCC(O)c3ccccc32)c1 (stereo not drawn) [Compound 19, (4-Hydroxy-3,4-dihydrocinnolin-1(2H)-yl)(m-tolyl)meyhanone] | –
loss of activity | Cc1cccc(C(=O)n2nc(-c3ccccc3)c(=O)c3ccccc32)c1 [Compound 11a, 1-(3-Methylbenzoyl)-3-phenylcinnolin-4(1H)-one] | –
completely inactive | CCOC(=O)c1nn(C)c2ccccc2c1=O [Compound 5, Ethyl 1-methyl-4-oxo-1,4-dihydrocinnoline-3-carboxylate] | –
– | Cc1cccc(C(=O)n2ncc(=O)c3cc([N+](=O)[O-])ccc32)c1 [Compound 21a, 1-(3-Methylbenzoyl)-6-nitrocinnolin-4(1H)-one] | Extent of hydrolysis [2]: hydrolyzed almost completely
loss of activity | Cc1cccc(C(=O)n2nc(CO)c(=O)c3ccccc32)c1 [Compound 11d, 3-(Hydroxymethyl)-1-(3-methylbenzoyl)cinnolin-4(1H)-one] | –
completely inactive | CCOC(=O)c1nn(Cc2cccc(C)c2)c2ccccc2c1=O [Compound 6, Ethyl 1-(3-methylbenzyl)-4-oxo-1,4-dihydrocinnoline-3-carboxylate] | –
loss of activity | Cc1cccc(C(=O)n2nc(C(=O)O)c(=O)c3ccccc32)c1 [Compound 8, 1-(3-Methylbenzoyl)-4-oxo-1,4-dihydrocinnoline-3-carboxylic acid] | –
– | Cc1cccc(C(=O)n2ncc(=O)c3ccccc32)c1 [Compound 18a, 1-(3-Methylbenzoyl)cinnolin-4(1H)-one] | Recovery of HNE activity after removing free inhibitor (HNE): fully reversible; Ki [3]: 75 nM; Type of HNE inhibition ([3]; double-reciprocal Lineweaver–Burk plots): competitive inhibitors; percent of initial compound remaining (Stability in human serum; 5 min of incubation): < 3%; compound remaining (Stability in human serum; after 10 min): essentially no detectable compounds
